Data published in ChEMBL document CHEMBL3045116, “Synthesis and biological evaluation of 2-(5-substituted-1-((diethylamino)methyl)-2-oxoindolin-3-ylidene)-N-substituted-hydrazinecarbothioamides” (Med Chem Res, 2013).

Experiments:
Proteus vulgaris = assay: Antibacterial activity against Proteus vulgaris assessed as growth inhibition at 50 ug/ml by cup-plate method (reference value: 8 to 10 mm); format: functional; details: read-out: DIZ
[1] = system: Respiratory syncytial virus; assay: Antiviral activity against Respiratory syncytial virus infected human HeLa cells assessed as reduction of virus-induced cytopathic effect after 3 days by colorimetric formazan-based MTS assay; format: functional, organism-based; details: 72 h
Procedure, shortened: (§1)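 Confluent cell monolayers were infected with 100 CCID50 of virus, and serial dilutions of compound were added at the time of infection.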

[2] = Cytotoxicity against Chlorocebus aethiops (African green monkey) Vero cells assessed as change in cellular morphology; format: cell-based; details: chlorocebus sabaeus
CCRF-CEM = assay: Cytotoxicity against Homo sapiens (human) CEM cells assessed as growth inhibition after 72 hr by coulter counter analysis; format: functional, cell-based
Procedure, shortened: (§2)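 Cells in growth medium were allowed to proliferate with variable compound amounts at 37 °C in a humidified CO2 atmosphere. Incubation ran 48 h for L1210, 72 h for CEM and 96 h for HeLa. Cells were then counted with a Coulter counter.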

Staphylococcus aureus = assay: Antibacterial activity against Staphylococcus aureus assessed as growth inhibition at 50 ug/ml by cup-plate method (reference value: 8 to 10 mm); format: functional; details: read-out: DIZ
[3] = system: Vesicular stomatitis virus; assay: Antiviral activity against Vesicular stomatitis virus infected human HeLa cells assessed as reduction of virus-induced cytopathic effect after 3 days by colorimetric formazan-based MTS assay; format: functional, organism-based; details: 72 h; procedure, shortened: as §1
Respirovirus muris = assay: Antiviral activity against Sendai virus infected African green monkey Vero cells assessed as reduction of virus-induced cytopathic effect after 3 days by colorimetric formazan-based MTS assay; format: functional, organism-based; details: 72 h
Vaccinia virus = assay: Antiviral activity against Vaccinia virus infected human HEL cells assessed as reduction of virus-induced cytopathic effect after 3 days by colorimetric formazan-based MTS assay; format: functional, organism-based; details: Orthopoxvirus vaccinia, 72 h; procedure, shortened: as §1
Candida albicans = assay: Antifungal activity against Candida albicans assessed as growth inhibition at 50 ug/ml by cup-plate method (reference value: 8 to 10 mm); format: functional; details: read-out: DIZ
[4] = (§3) Cytotoxicity against Homo sapiens (human) HeLa cells assessed as change in cellular morphology; format: cell-based; details: HeLa cells
Procedure, shortened: (§4)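 Uninfected cells were exposed to compound in parallel with the antiviral cultures. The read-out is the minimum cytotoxic concentration that causes a microscopically detectable alteration of normal cell morphology.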

HeLa = assay: as §3; format: cell-based; details: hela; procedure, shortened: as §4
L1210 = assay: Cytotoxicity against Mus musculus (mouse) L1210 cells assessed as growth inhibition after 48 hr by coulter counter analysis; format: functional, cell-based; details: L1210, 48 h; procedure, shortened: as §2
Felid alphaherpesvirus 1 = assay: Antiviral activity against Felid herpesvirus 1 infected cat CRFK cells assessed as reduction of virus-induced cytopathic effect after 3 days by colorimetric formazan-based MTS assay; format: functional, organism-based; details: Felid alphaherpesvirus 1, CRFK, 72 h
Procedure, shortened: (§5)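 Cells grown to confluency in 96-well plates ([…], Vero for lines 9–10) were infected with 100 CCID50 of virus, and serial compound dilutions were added at infection. Plates were incubated at 37 °C for 3 days, until complete CPE appeared in untreated virus controls.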

Coxsackievirus B4 [5] = assay: Antiviral activity against Human coxsackievirus B4 infected human HeLa cells assessed as reduction of virus-induced cytopathic effect after 3 days by colorimetric formazan-based MTS assay; format: functional, organism-based; details: Enterovirus B, 72 h; procedure, shortened: as §1
Human respirovirus 3 = assay: Antiviral activity against Human parainfluenza virus 3 infected African green monkey Vero cells assessed as reduction of virus-induced cytopathic effect after 3 days by colorimetric formazan-based MTS assay; format: functional, organism-based; details: Human respirovirus 3, Vero, 72 h; procedure, shortened: as §5
Aspergillus niger = assay: Antifungal activity against Aspergillus niger assessed as growth inhibition at 50 ug/ml by cup-plate method (reference value: 8 to 10 mm); format: functional; details: read-out: DIZ
Salmonella typhi = assay: Antibacterial activity against Salmonella enterica subsp. enterica serovar Typhi assessed as growth inhibition at 50 ug/ml by cup-plate method (reference value: 8 to 10 mm); format: functional; details: read-out: DIZ
[6] = Inhibition of beta lactamase assessed as time for decolorization of iodine (reference value: 79.5 secs)
[7] = system: Mammalian orthoreovirus 1; assay: Antiviral activity against Mammalian orthoreovirus 1 infected African green monkey Vero cells assessed as reduction of virus-induced cytopathic effect after 3 days by colorimetric formazan-based MTS assay; format: functional, organism-based; details: Mammalian orthoreovirus 1, Vero, 72 h; procedure, shortened: as §5
Escherichia coli = assay: Antibacterial activity against Escherichia coli assessed as growth inhibition at 50 ug/ml by cup-plate method (reference value: 8 to 10 mm); format: functional; details: read-out: DIZ
Bacillus subtilis = assay: Antibacterial activity against Bacillus subtilis assessed as growth inhibition at 50 ug/ml by cup-plate method (reference value: 8 to 10 mm); format: functional; details: read-out: DIZ
Human alphaherpesvirus 1 [8] = assay: Antiviral activity against Human herpesvirus 1 strain KOS infected human HEL cells assessed as reduction of virus-induced cytopathic effect after 3 days by colorimetric formazan-based MTS assay; format: functional, organism-based; details: Human alphaherpesvirus 1, KOS, 72 h; procedure, shortened: as §1
[9] = Inhibition of beta lactamase assessed as increase in time taken for iodine decolorization relative to control; set-up: concentration or dose not given beside the values; details: concentration not given here
Klebsiella pneumoniae = assay: Antibacterial activity against Klebsiella pneumoniae assessed as growth inhibition at 50 ug/ml by cup-plate method (reference value: 8 to 10 mm); format: functional; details: read-out: DIZ
[10] = system: Vesicular stomatitis virus; assay: Antiviral activity against Vesicular stomatitis virus infected human HEL cells assessed as reduction of virus-induced cytopathic effect after 3 days by colorimetric formazan-based MTS assay; format: functional, organism-based; details: 72 h; procedure, shortened: as §1
Influenza B virus = assay: Antiviral activity against Influenza B virus infected in MDCK cells assessed as reduction of virus-induced cytopathic effect after 3 days by colorimetric formazan-based MTS assay; format: functional, organism-based; details: 72 h; procedure, shortened: as §1
Influenza A virus H3N2 = assay: Antiviral activity against Influenza A virus H3N2 infected MDCK cells assessed as reduction of virus-induced cytopathic effect after 3 days by colorimetric formazan-based MTS assay; format: functional, organism-based; details: 72 h; procedure, shortened: as §1
[11] = Cytotoxicity against Homo sapiens (human) HEL cells assessed as change in cellular morphology; format: cell-based
Human alphaherpesvirus 2 = assay: Antiviral activity against Human herpesvirus 2 strain G infected human HEL cells assessed as reduction of virus-induced cytopathic effect after 3 days by colorimetric formazan-based MTS assay; format: functional, organism-based; details: Human alphaherpesvirus 2, strain G, 72 h; procedure, shortened: as §1
[12] = system: Feline infectious peritonitis virus; assay: Antiviral activity against Feline Infectious peritonitis virus infected cat CRFK cells assessed as reduction of virus-induced cytopathic effect after 3 days by colorimetric formazan-based MTS assay; format: functional, organism-based; details: Alphacoronavirus 1, CRFK, 72 h; procedure, shortened: as §1
Influenza A virus = assay: Antiviral activity against Unidentified Influenza A virus (H1N1) infected MDCK cells assessed as reduction of virus-induced cytopathic effect after 3 days by colorimetric formazan-based MTS assay; format: functional, organism-based; details: 72 h; procedure, shortened: as §1
Punta Toro virus = assay: Antiviral activity against Punta Toro virus infected in African green monkey Vero cells assessed as reduction of virus-induced cytopathic effect after 3 days by colorimetric formazan-based MTS assay; format: functional, organism-based; details: 72 h; procedure, shortened: as §1
[13] = Cytotoxicity against Felis catus (cat) CRFK cells assessed as change in cellular morphology; format: cell-based; details: crfk; procedure, shortened: as §4
Human alphaherpesvirus 1 [14] = assay: Antiviral activity against acyclovir-resistant thymidine kinase negative Human herpesvirus 1 strain KOS infected human HEL cells assessed as reduction of virus-induced cytopathic effect after 3 days by colorimetric formazan-based MTS assay; format: functional, organism-based; details: Human alphaherpesvirus 1, KOS, 72 h; procedure, shortened: as §1
[15] = (§6) Cytotoxicity against MDCK cells assessed as change in cellular morphology; format: cell-based, Canis lupus familiaris; details: dog, MDCK cells; procedure, shortened: as §4
MDCK = assay: as §6; format: cell-based, Canis lupus familiaris; details: dog, mdck; procedure, shortened: as §4
Coxsackievirus B4 [16] = assay: Antiviral activity against Human coxsackievirus B4 infected African green monkey Vero cells assessed as reduction of virus-induced cytopathic effect after 3 days by colorimetric formazan-based MTS assay; format: functional, organism-based; details: Enterovirus B, 72 h; procedure, shortened: as §1

Compound	zone of inhibition at 50 µg/mL (Proteus vulgaris)	EC50 [1]	MCC [2]	IC50 (CCRF-CEM)	zone of inhibition at 50 µg/mL (Staphylococcus aureus)	EC50 [3]	EC50 (Respirovirus muris)	EC50 (Vaccinia virus)	zone of inhibition at 50 µg/mL (Candida albicans)	MCC [4]	CC50 (HeLa)	IC50 (L1210)	EC50 (Felid alphaherpesvirus 1)	EC50 (Coxsackievirus B4 [5])	EC50 (Human respirovirus 3)	zone of inhibition at 50 µg/mL (Aspergillus niger)	zone of inhibition at 50 µg/mL (Salmonella typhi)	TIME [6]	EC50 [7]	zone of inhibition at 50 µg/mL (Escherichia coli)	other results
CCN(CC)CN1C(=O)/C(=N/NC(=S)Nc2ccccc2)c2ccccc21	21 mm	> 20 µM	100 µM	11 µM	11 mm	> 20 µM	> 20 µM	20 µM	21 mm	≥ 20 µM	10.8 µM	13 µM	> 20 µM	> 20 µM	> 20 µM	21 mm	21 mm	0.0443 h	> 20 µM	11 mm	zone of inhibition at 50 µg/mL (Bacillus subtilis): 11 mm; EC50 (Human alphaherpesvirus 1 [8]): 20 µM; inhibition [9]: 50.2%; zone of inhibition at 50 µg/mL (Klebsiella pneumoniae): 11 mm; EC50 [10]: > 100 µM; EC50 (Influenza B virus): > 0.16 µM; EC50 (Influenza A virus H3N2): > 0.16 µM; MCC [11]: > 100 µM; EC50 (Human alphaherpesvirus 2): 15 µM; EC50 [12]: > 20 µM; EC50 (Influenza A virus): > 0.16 µM; EC50 (Punta Toro virus): > 20 µM; CC50 [13]: 32.3 µM; EC50 (Human alphaherpesvirus 1 [14]): > 100 µM; MCC [15]: 0.8 µM; CC50 (MDCK): 1.6 µM; EC50 (Coxsackievirus B4 [16]): > 20 µM
CCN(CC)CN1C(=O)/C(=N/NC(=S)Nc2ccc(OC)cc2)c2cc(Cl)ccc21	21 mm	> 0.8 µM	4 µM	6.9 µM	11 mm	> 0.8 µM	> 0.8 µM	> 20 µM	11 mm	4 µM	13.2 µM	11 µM	> 0.8 µM	> 0.8 µM	> 0.8 µM	11 mm	21 mm	0.0466 h	> 0.8 µM	11 mm	zone of inhibition at 50 µg/mL (Bacillus subtilis): 11 mm; EC50 (Human alphaherpesvirus 1 [8]): > 20 µM; inhibition [9]: 52.6%; zone of inhibition at 50 µg/mL (Klebsiella pneumoniae): 11 mm; EC50 [10]: > 20 µM; EC50 (Influenza B virus): > 0.8 µM; EC50 (Influenza A virus H3N2): > 0.8 µM; MCC [11]: 100 µM; EC50 (Human alphaherpesvirus 2): > 20 µM; EC50 [12]: > 0.8 µM; EC50 (Influenza A virus): > 0.8 µM; EC50 (Punta Toro virus): > 0.8 µM; CC50 [13]: 3.6 µM; EC50 (Human alphaherpesvirus 1 [14]): > 20 µM; MCC [15]: ≥ 0.8 µM; CC50 (MDCK): 11.1 µM; EC50 (Coxsackievirus B4 [16]): > 0.8 µM
CCN(CC)CN1C(=O)/C(=N/NC(=S)Nc2ccc(C)cc2)c2cc(Cl)ccc21	11 mm	> 4 µM	≥ 4 µM	4.6 µM	11 mm	> 4 µM	> 4 µM	> 20 µM	11 mm	≥ 4 µM	> 100 µM	9.5 µM	> 4 µM	> 4 µM	> 4 µM	11 mm	11 mm	0.0335 h	> 4 µM	21 mm	zone of inhibition at 50 µg/mL (Bacillus subtilis): 11 mm; EC50 (Human alphaherpesvirus 1 [8]): > 20 µM; inhibition [9]: 34.1%; zone of inhibition at 50 µg/mL (Klebsiella pneumoniae): 11 mm; EC50 [10]: > 20 µM; EC50 (Influenza B virus): > 0.8 µM; EC50 (Influenza A virus H3N2): > 0.8 µM; MCC [11]: 100 µM; EC50 (Human alphaherpesvirus 2): > 20 µM; EC50 [12]: > 4 µM; EC50 (Influenza A virus): > 0.8 µM; EC50 (Punta Toro virus): > 4 µM; CC50 [13]: 17.5 µM; EC50 (Human alphaherpesvirus 1 [14]): > 20 µM; MCC [15]: 4 µM; CC50 (MDCK): 11.3 µM; EC50 (Coxsackievirus B4 [16]): > 4 µM
CCN(CC)CN1C(=O)/C(=N/NC(=S)Nc2ccc(OC)cc2)c2ccccc21	21 mm	> 4 µM	4 µM	1.9 µM	11 mm	> 4 µM	> 0.8 µM	> 20 µM	11 mm	≥ 4 µM	> 100 µM	2.4 µM	> 0.8 µM	> 4 µM	> 0.8 µM	11 mm	21 mm	0.0343 h	> 0.8 µM	11 mm	zone of inhibition at 50 µg/mL (Bacillus subtilis): 11 mm; EC50 (Human alphaherpesvirus 1 [8]): > 20 µM; inhibition [9]: 35.7%; zone of inhibition at 50 µg/mL (Klebsiella pneumoniae): 11 mm; EC50 [10]: > 20 µM; EC50 (Influenza B virus): > 0.8 µM; EC50 (Influenza A virus H3N2): > 0.8 µM; MCC [11]: 100 µM; EC50 (Human alphaherpesvirus 2): > 20 µM; EC50 [12]: > 0.8 µM; EC50 (Influenza A virus): > 0.8 µM; EC50 (Punta Toro virus): > 0.8 µM; CC50 [13]: 3.5 µM; EC50 (Human alphaherpesvirus 1 [14]): > 20 µM; MCC [15]: 4 µM; CC50 (MDCK): 9.2 µM; EC50 (Coxsackievirus B4 [16]): > 0.8 µM
